Reference: ChEMBL document CHEMBL1275541, “A plasmid-borne blaOXA-58 gene confers imipenem resistance to Acinetobacter baumannii isolates from a Lebanese hospital” (2008)
≈ marks a conversion by molar mass, not a printed value. Calls of active or inactive are those of the source. The calls are words filed in the database; no cut-off is given here.

Legend:
Acinetobacter baumannii [1] = test: Antibacterial activity against Acinetobacter baumannii PFGE type A isolate by microdilution method; format: functional
How it was run: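 MIC by broth microdilution following CLSI M7-A6; susceptibility interpreted with CLSI breakpoints.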

Acinetobacter baumannii [2] = test: Antibacterial activity against Acinetobacter baumannii PFGE type A isolate by microdilution method in presence of Tazobactam; format: functional
Acinetobacter baumannii [3] = test: Antibacterial activity against Acinetobacter baumannii PFGE type A isolate assessed as reduction of MIC by microdilution method in presence of 200 mM NaCl; format: functional
How it was run: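 Broth microdilution MIC per CLSI M7-A6 with CLSI breakpoints. Carbapenem MICs compared with and without 200 mM NaCl to gauge the oxacillinase contribution. blaOXA-58-carrying PFGE type 1 isolates served as CHDL-positive reference and a blaOXA-58-negative PFGE type 2 isolate as CHDL-negative reference.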

Acinetobacter baumannii [4] = test: Antibacterial activity against Acinetobacter baumannii PFGE type A isolate assessed as reduction of MIC by microdilution method in presence of 200 mg/liter cloxacillin; format: functional, organism-based
How it was run: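 AmpC contribution was probed by liquid microdilution per CLSI M7-A6. Carbapenem MICs were read with and without 200 mg/liter cloxacillin.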

Acinetobacter baumannii [5] = test: Antibacterial activity against imipenem-susceptible Acinetobacter baumannii Ab F PFGE type B transconjugant by microdilution method; format: functional
How it was run: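 Transconjugants came from filter mating of imipenem-resistant donors Ab 1 or Ab 8 (PFGE type A) with recipient Ab F (PFGE type B). They were selected on brain heart infusion agar with imipenem 16 mg/liter plus trimethoprim-sulfamethoxazole 250 mg/liter. MICs were then read by microdilution per CLSI M7-A6.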

Acinetobacter baumannii [6] = test: Ratio of MIC for imipenem-susceptible Acinetobacter baumannii Ab F PFGE type B transconjugant to MIC for imipenem-susceptible Acinetobacter baumannii Ab F PFGE type B transconjugant in presence of 200 nM NaCl; format: functional; details: in the assay text read “200 mM NaCl” for “200 nM NaCl”
How it was run: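 Carbapenem MICs measured by liquid microdilution with and without 200 mM NaCl, to gauge the oxacillinase contribution. Controls were blaOXA-58-carrying PFGE type 1 isolates (CHDL-positive) and a blaOXA-58-negative PFGE type 2 isolate (CHDL-negative). Transconjugants came from filter mating into recipient Ab F and were selected on brain heart infusion agar with imipenem 16 mg/liter plus trimethoprim-sulfamethoxazole 250 mg/liter.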

Acinetobacter baumannii [7] = test: Antibacterial activity against Acinetobacter baumannii PFGE type A isolate by Etest MBL strip method; format: functional
How it was run: (§1)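 Imipenem MIC and MBL activity were read with Etest MBL strips on all PFGE type A isolates. A. baumannii AC-54/97, an IMP-2 MBL producer, was the MBL-positive reference strain.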

Acinetobacter baumannii [8] = test: Antibacterial activity against Acinetobacter baumannii PFGE type A isolate by Etest MBL strip method in presence of EDTA; format: functional; how it was run: as §1
Acinetobacter baumannii [9] = test: Antibacterial activity against Acinetobacter baumannii PFGE type A isolate by microdilution method in presence of Sulbactam; format: functional

Compound | MIC50 (Acinetobacter baumannii [1]) [µg/mL] | MIC90 (Acinetobacter baumannii [1]) [µg/mL] | further results
COLISTIN | 2 | 4 | 
CCN1CCN(C(=O)N[C@@H](C(=O)N[C@@H]2C(=O)N3[C@@H]2SC(C)(C)[C@@H]3C(=O)O)c2ccccc2)C(=O)C1=O [PIPERACILLIN] |  |  | MIC (Acinetobacter baumannii [2]): 125 µg/mL; MIC50 (Acinetobacter baumannii [2]): 125 µg/mL; MIC90 (Acinetobacter baumannii [2]): 250 µg/mL
O=C(O)c1cn(C2CC2)c2cc(N3CCNCC3)c(F)cc2c1=O [CIPROFLOXACIN] | 64 (≈ 193 µM) | 250 (≈ 754 µM) | 
C[C@@H](O)[C@H]1C(=O)N2C(C(=O)O)=C(SCCNC=N)C[C@H]12 [IMIPENEM ANHYDROUS] | 16 (≈ 53.4 µM) | 16 (≈ 53.4 µM) | MIC (Acinetobacter baumannii [3]): 2 µg/mL; Activity (Acinetobacter baumannii [4]): inactive; MIC (Acinetobacter baumannii [5]): 16 µg/mL (≈ 53.4 µM); Ratio (Acinetobacter baumannii [6]): 8; MIC (Acinetobacter baumannii [7]): 8 µg/mL (≈ 26.7 µM); MIC (Acinetobacter baumannii [8]): 4 µg/mL
CC1(C)S[C@@H]2[C@H](NC(=O)[C@H](N)c3ccccc3)C(=O)N2[C@H]1C(=O)O [AMPICILLIN] |  |  | MIC (Acinetobacter baumannii [9]): 8 µg/mL; MIC50 (Acinetobacter baumannii [9]): 8 µg/mL; MIC90 (Acinetobacter baumannii [9]): 16 µg/mL
NCC[C@H](O)C(=O)N[C@@H]1C[C@H](N)[C@@H](O[C@H]2O[C@H](CN)[C@@H](O)[C@H](O)[C@H]2O)[C@H](O)[C@H]1O[C@H]1O[C@H](CO)[C@@H](O)[C@H](N)[C@H]1O [AMIKACIN] | 64 (≈ 109 µM) | 125 (≈ 213 µM) | MIC (Acinetobacter baumannii [1]): 64 µg/mL (≈ 109 µM)
C[C@@H](O)[C@H]1C(=O)N2C(C(=O)O)=C(S[C@@H]3CN[C@H](C(=O)N(C)C)C3)[C@H](C)[C@H]12 [MEROPENEM] | 8 (≈ 20.9 µM) | 8 (≈ 20.9 µM) | 
CO/N=C(\C(=O)N[C@@H]1C(=O)N2C(C(=O)[O-])=C(C[N+]3(C)CCCC3)CS[C@H]12)c1csc(N)n1 [CEFEPIME] | 16 (≈ 33.3 µM) | 32 (≈ 66.6 µM) | MIC (Acinetobacter baumannii [1]): 16 µg/mL (≈ 33.3 µM)
CC(C)(O/N=C(\C(=O)N[C@@H]1C(=O)N2C(C(=O)[O-])=C(C[n+]3ccccc3)CS[C@H]12)c1csc(N)n1)C(=O)O [CEFTAZIDIME] | 250 (≈ 457 µM) | 250 (≈ 457 µM) | Activity (Acinetobacter baumannii [3]): inactive; Activity (Acinetobacter baumannii [4]): inactive
GENTAMICIN | 125 | 250 | 
